# Assay results as given in ChEMBL document CHEMBL4422629, “Discovery of an Orally Bioavailable and Central Nervous System (CNS) Penetrant mGlu7 Negative Allosteric Modulator (NAM) in Vivo Tool Compound: N-(2-(1 H-1,2,4-triazol-1-yl)-5-(trifluoromethoxy)phenyl)-4-(cyclopropylmethoxy)-3-methoxybenzamide (VU6012962)” (J Med Chem, 2019).
# Active and inactive are the calls of the source. The rule behind the calls is not given here.
# Tests used:
# [1] = tested on: Mus musculus; test: Anxiolytic-like activity in C57Bl/6J mouse assessed as increase in total time spent in the light side of the chamber at 15 mg/kg, ip measured during 10-min testing period; assay type: functional, organism-based
# How it was run: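 Mouse light/dark box anxiety model; single ip dose with a 1 h treatment time before testing. Read-out is total time spent in the light side of the chamber versus vehicle-treated controls. Groups compared by one-way ANOVA with Dunnett's post hoc test; all data points screened with Grubb's outlier test.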
# [2] = target: Metabotropic glutamate receptor 7 (Rattus norvegicus, UniProt P35400); test: Negative allosteric modulation of rat mGlu7 receptor expressed in HEK cells harboring Ga15 assessed as reduction in L-AP4-induced calcium flux preincubated for 142 secs followed by agonist addition and measured after 120 secs by Fluo-4-AM-dye based fluorescence assay; assay type: functional, cell-based
# Chain of Metabotropic glutamate receptor 7 (P35400 whole entry): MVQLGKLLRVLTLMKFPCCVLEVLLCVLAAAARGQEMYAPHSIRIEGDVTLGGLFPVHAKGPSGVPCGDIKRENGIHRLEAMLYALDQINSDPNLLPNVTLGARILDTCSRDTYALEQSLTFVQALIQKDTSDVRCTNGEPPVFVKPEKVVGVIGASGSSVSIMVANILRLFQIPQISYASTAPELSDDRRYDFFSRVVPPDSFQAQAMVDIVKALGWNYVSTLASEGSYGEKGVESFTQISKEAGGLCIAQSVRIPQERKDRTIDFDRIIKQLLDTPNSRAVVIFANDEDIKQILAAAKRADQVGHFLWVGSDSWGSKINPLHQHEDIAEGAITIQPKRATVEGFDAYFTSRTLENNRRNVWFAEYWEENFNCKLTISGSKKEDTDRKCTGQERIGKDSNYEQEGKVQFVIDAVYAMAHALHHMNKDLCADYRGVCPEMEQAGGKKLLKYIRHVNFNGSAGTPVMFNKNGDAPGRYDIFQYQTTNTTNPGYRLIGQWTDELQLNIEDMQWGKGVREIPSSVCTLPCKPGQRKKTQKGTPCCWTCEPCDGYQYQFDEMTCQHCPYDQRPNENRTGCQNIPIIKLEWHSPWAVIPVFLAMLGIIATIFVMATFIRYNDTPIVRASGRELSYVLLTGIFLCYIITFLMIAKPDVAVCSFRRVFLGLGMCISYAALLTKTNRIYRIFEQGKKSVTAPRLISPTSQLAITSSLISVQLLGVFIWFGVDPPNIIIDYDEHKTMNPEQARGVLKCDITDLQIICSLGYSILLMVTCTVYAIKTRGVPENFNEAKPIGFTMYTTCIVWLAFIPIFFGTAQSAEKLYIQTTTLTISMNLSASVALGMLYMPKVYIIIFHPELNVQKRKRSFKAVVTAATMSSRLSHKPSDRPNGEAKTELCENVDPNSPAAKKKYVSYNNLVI
# [3] = Fraction unbound in Sprague-Dawley rat plasma at 0.2 to 0.25 mg/kg, iv via cassette dosing measured up to 24 hrs post dose by LC/MS/MS analysis; assay type: ADME, organism-based; conditions: for fraction unbound at 24 h: Sprague-Dawley, plasma
# [4] = Unbound fraction in Sprague-Dawley rat brain at 0.2 to 0.25 mg/kg, iv via cassette dosing measured up to 24 hrs post dose by LC/MS/MS analysis; assay type: ADME, organism-based
# [5] = Fraction unbound in mouse plasma at 0.2 to 0.25 mg/kg, iv via cassette dosing measured up to 24 hrs post dose by LC/MS/MS analysis; assay type: ADME, organism-based
# [6] = Total plasma concentration in Sprague-Dawley rat at 30 mg/kg, ip measured at 1 hr post dose by LC/MS/MS analysis; assay type: ADME, organism-based
# How it was run: (§1)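 Rat tissue distribution after a single 30 mg/kg ip dose, with compound measured in plasma, brain and CSF. Kp taken as tissue:plasma total ratio. Unbound levels used plasma protein binding and brain homogenate binding fractions.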
# [7] = target: Metabotropic glutamate receptor 5 (Homo sapiens, UniProt P41594); test: Negative allosteric modulation of mGlu5 receptor (unknown origin)
# [8] = target: Metabotropic glutamate receptor 1 (Homo sapiens, UniProt Q13255); test: Negative allosteric modulation of mGlu1 receptor (unknown origin)
# [9] = target: Metabotropic glutamate receptor 4 (Homo sapiens, UniProt Q14833); test: Negative allosteric modulation of mGlu4 receptor (unknown origin)
# Chain of Metabotropic glutamate receptor 4 (Q14833 whole entry): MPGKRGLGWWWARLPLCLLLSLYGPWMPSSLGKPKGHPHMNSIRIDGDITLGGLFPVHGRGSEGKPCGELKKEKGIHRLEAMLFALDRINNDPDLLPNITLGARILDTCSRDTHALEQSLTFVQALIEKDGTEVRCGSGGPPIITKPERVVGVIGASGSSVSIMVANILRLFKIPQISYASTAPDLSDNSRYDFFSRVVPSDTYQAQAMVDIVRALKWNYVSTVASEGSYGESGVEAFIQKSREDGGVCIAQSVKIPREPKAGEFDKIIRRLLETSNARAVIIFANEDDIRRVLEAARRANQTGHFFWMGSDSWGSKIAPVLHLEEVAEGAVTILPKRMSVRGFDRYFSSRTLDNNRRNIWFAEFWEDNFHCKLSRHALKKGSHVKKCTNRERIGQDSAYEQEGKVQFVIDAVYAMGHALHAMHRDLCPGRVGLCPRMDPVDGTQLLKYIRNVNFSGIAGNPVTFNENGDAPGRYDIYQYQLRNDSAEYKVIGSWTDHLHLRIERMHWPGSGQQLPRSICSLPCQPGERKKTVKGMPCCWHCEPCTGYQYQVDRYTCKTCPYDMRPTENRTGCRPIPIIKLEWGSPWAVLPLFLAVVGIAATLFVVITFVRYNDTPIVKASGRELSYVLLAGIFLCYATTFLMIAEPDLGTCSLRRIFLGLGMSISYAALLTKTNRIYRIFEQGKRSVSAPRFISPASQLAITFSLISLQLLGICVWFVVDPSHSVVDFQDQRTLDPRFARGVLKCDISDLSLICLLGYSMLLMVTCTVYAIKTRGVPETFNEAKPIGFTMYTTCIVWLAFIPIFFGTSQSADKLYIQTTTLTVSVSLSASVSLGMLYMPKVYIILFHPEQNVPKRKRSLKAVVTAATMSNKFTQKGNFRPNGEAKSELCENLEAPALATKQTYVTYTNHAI
# [10] = CSF to plasma permeability coefficient, Kp of the compound in Sprague-Dawley rat at 30 mg/kg, ip measured at 1 hr post dose by LC/MS/MS analysis; assay type: ADME, organism-based; how it was run: as §1
# [11] = tested on: Mus musculus; test: Anxiolytic-like activity in C57Bl/6J mouse assessed as increase in total time spent in the light side of the chamber at 3 mg/kg, ip measured during 10-min testing period; assay type: functional, organism-based
# How it was run: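 Mouse light/dark box at 3 mg/kg ip, with fluoxetine 15 mg/kg ip as reference; read-out was total time in the light side. Analysis by one-way ANOVA with Dunnett's post hoc test against vehicle, plus Grubb's outlier test.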
# [12] = tested on: Mus musculus; test: Anxiolytic-like activity in C57Bl/6J mouse assessed as suppression of marble burying activity at 3 mg/kg, ip administered 45 mins before habituation for 15 mins and measured following 30 mins interval by marble burying assay; assay type: functional, organism-based
# How it was run: (§2)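 Mouse marble-burying assay, ip dosing of test agent or fluoxetine, counting marbles buried. Analysis by one-way ANOVA with Dunnett's post hoc test against vehicle, plus Grubb's outlier test.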
# [13] = Brain to plasma permeability coefficient, Kp of the compound in Sprague-Dawley rat at 30 mg/kg, ip measured at 1 hr post dose by LC/MS/MS analysis; assay type: ADME, organism-based; how it was run: as §1
# [14] = Drug level in Sprague-Dawley rat cerebrospinal fluid at 30 mg/kg, ip measured at 1 hr post dose by LC/MS/MS analysis; assay type: ADME, organism-based; conditions: read-out: Drug uptake; how it was run: as §1
# [15] = Drug level in C57Bl/6J mouse cerebrospinal fluid at 3 mg/kg, ip measured at 1 hr post dose by LC/MS/MS analysis; assay type: ADME, organism-based; conditions: read-out: Drug uptake
# How it was run: (§3)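 Mouse pharmacokinetic assessment at 3 mg/kg ip, sampled at the 1 h time point used in the behavioural tests.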
# [16] = Brain to plasma permeability coefficient, Kp of the compound in Sprague-Dawley rat at 0.2 to 0.25 mg/kg, iv via cassette dosing measured up to 24 hrs post dose by LC/MS/MS analysis; assay type: ADME, organism-based
# How it was run: (§4)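 Rat IV cassette study of plasma:brain levels. Brain Kp taken as total brain:plasma; Kp,uu corrected with the rat brain homogenate unbound fraction.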
# [17] = Oral bioavailability in Sprague-Dawley rat at 10 mg/kg measured up to 24 hrs by LC-MS/MS analysis; assay type: ADME, organism-based; conditions: in vivo
# How it was run: (§5)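 Rat discrete pharmacokinetics after iv and po (10 mg/kg) dosing, giving plasma clearance, Vss, half-life and oral bioavailability.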
# [18] = Plasma concentration in C57Bl/6J mouse at 3 mg/kg, ip measured at 1 hr post dose by LC/MS/MS analysis; assay type: ADME, organism-based; how it was run: as §3
# [19] = tested on: Mus musculus; test: Reduction in locomotive activity in C57Bl/6J mouse assessed as reduction in total distance traveled in maze at 10 mg/kg, ip after 120 secs by elevated zero maze assay; assay type: ADME, organism-based; conditions: in vivo, 2 min
# How it was run: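 Elevated zero maze in mice dosed intraperitoneally; locomotion read as total distance traveled. Analysis by one-way ANOVA with Bonferroni post hoc test between doses.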
# [20] = Total brain concentration in Sprague-Dawley rat at 0.2 to 0.25 mg/kg, iv via cassette dosing measured up to 24 hrs post dose by LC/MS/MS analysis; assay type: ADME, organism-based; conditions: read-out: Drug uptake; how it was run: as §4
# [21] = tested on: Mus musculus; test: Anxiolytic-like activity in C57Bl/6J mouse assessed as suppression of marble burying activity […], ip administered 45 mins before habituation for 15 mins and measured following 30 mins interval by marble burying assay; assay type: functional, organism-based; conditions: 3 mg/kg, in the assay text read “3 mg/kg” for “15 mg/kg”; how it was run: as §2
# [22] = target: Metabotropic glutamate receptor 3 (Homo sapiens, UniProt Q14832); test: Negative allosteric modulation of mGlu3 receptor (unknown origin)
# Chain of Metabotropic glutamate receptor 3 (Q14832 whole entry): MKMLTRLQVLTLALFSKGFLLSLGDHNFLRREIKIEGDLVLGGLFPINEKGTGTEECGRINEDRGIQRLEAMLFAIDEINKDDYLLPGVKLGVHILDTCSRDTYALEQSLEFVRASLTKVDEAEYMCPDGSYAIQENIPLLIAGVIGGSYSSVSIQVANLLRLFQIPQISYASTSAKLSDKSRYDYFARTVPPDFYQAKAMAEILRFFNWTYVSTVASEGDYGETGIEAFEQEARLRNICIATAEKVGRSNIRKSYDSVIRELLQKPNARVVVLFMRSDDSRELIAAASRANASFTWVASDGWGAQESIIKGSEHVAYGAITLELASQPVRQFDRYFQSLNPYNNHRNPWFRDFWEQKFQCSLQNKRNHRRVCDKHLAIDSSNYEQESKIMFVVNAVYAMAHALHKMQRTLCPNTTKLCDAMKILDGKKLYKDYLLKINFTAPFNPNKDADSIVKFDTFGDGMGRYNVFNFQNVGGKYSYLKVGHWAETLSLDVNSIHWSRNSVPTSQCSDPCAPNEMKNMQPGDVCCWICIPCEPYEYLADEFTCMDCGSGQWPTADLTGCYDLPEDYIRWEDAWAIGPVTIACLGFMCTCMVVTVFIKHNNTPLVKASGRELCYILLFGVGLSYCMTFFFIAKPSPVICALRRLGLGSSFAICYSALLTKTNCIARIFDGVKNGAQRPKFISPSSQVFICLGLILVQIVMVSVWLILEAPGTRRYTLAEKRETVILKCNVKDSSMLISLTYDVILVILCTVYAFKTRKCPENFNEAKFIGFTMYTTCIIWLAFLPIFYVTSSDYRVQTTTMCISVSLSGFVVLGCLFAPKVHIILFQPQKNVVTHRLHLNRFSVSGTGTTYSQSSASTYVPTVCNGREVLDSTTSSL
# [23] = Unbound brain concentration in Sprague-Dawley rat at 0.2 to 0.25 mg/kg, iv via cassette dosing measured up to 24 hrs post dose by LC/MS/MS analysis; assay type: ADME, organism-based; conditions: in vivo; how it was run: as §4
# [24] = target: Metabotropic glutamate receptor 2 (Homo sapiens, UniProt Q14416); test: Negative allosteric modulation of mGlu2 receptor (unknown origin)
# Chain of Metabotropic glutamate receptor 2 (Q14416 whole entry): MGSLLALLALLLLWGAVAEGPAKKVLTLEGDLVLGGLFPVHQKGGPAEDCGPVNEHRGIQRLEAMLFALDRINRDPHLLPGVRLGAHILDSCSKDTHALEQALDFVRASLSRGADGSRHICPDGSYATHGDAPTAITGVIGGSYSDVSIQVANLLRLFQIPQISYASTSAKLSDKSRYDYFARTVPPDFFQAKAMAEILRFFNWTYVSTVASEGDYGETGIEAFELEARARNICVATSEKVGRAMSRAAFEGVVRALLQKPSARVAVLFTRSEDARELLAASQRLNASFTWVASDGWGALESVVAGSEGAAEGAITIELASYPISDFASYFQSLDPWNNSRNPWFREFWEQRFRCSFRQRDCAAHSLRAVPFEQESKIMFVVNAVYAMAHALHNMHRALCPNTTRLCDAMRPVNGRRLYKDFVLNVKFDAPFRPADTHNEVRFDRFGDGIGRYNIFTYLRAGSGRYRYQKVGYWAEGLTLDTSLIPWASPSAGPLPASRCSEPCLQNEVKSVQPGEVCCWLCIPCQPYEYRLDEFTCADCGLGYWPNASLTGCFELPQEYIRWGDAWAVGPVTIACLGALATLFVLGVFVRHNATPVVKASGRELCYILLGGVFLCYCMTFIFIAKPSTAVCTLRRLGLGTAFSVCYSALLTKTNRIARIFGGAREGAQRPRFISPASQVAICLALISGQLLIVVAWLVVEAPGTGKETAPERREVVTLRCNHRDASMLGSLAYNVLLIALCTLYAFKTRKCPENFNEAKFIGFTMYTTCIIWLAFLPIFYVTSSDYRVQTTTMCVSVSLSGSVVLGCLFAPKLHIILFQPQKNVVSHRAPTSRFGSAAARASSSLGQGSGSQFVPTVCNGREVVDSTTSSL
# [25] = Fraction unbound in Sprague-Dawley rat plasma at 30 mg/kg, ip measured at 1 hr post dose by LC/MS/MS analysis; assay type: ADME, organism-based; conditions: in vivo
# [26] = Ratio of drug level in C57Bl/6J mouse cerebrospinal fluid at 3 mg/kg, ip measured at 1 hr post dose by LC/MS/MS analysis to negative allosteric modulation of rat mGlu7 receptor expressed in HEK cells harboring Ga15; assay type: ADME, organism-based; conditions: in vivo
# [27] = Total brain concentration in Sprague-Dawley rat at 30 mg/kg, ip measured at 1 hr post dose by LC/MS/MS analysis; assay type: ADME, organism-based; conditions: read-out: Drug uptake; how it was run: as §1
# [28] = Volume of distribution at steady state in Sprague-Dawley rat at 0.2 mg/kg, iv or 10 mg/kg, po measured up to 24 hrs by LC-MS/MS analysis; assay type: ADME, organism-based; conditions: in vivo; how it was run: as §5
# [29] = target: Metabotropic glutamate receptor 8 (Homo sapiens, UniProt O00222); test: Negative allosteric modulation of mGlu8 receptor (unknown origin)
# [30] = Unbound brain to plasma concentration ratio in Sprague-Dawley rat at 30 mg/kg, ip measured at 1 hr post dose by LC/MS/MS analysis; assay type: ADME, organism-based; how it was run: as §1
# [31] = tested on: Mus musculus; test: Anti-anxiety activity in ip dosed C57Bl/6J mouse assessed as increase in total time spent in open arms by elevated zero maze assay; assay type: functional; conditions: read-out: MED
# How it was run: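 Mouse elevated zero maze after intraperitoneal dosing at several doses; read-out was total time in open arms. Analysis by one-way ANOVA with Bonferroni post hoc test against vehicle.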
# [32] = Fraction unbound in Sprague-Dawley rat brain at 0.2 to 0.25 mg/kg, iv via cassette dosing measured up to 24 hrs post dose by LC/MS/MS analysis; assay type: ADME, organism-based
# [33] = Ratio of drug level in Sprague-Dawley rat cerebrospinal fluid at 30 mg/kg, ip measured at 1 hr post dose by LC/MS/MS analysis to Negative allosteric modulation of rat mGlu7 receptor expressed in HEK cells harboring Ga15; assay type: ADME, organism-based; conditions: in vivo
# [34] = target: Metabotropic glutamate receptor 6 (Homo sapiens, UniProt O15303); test: Negative allosteric modulation of mGlu6 receptor (unknown origin)
# Chain of Metabotropic glutamate receptor 6 (O15303 whole entry): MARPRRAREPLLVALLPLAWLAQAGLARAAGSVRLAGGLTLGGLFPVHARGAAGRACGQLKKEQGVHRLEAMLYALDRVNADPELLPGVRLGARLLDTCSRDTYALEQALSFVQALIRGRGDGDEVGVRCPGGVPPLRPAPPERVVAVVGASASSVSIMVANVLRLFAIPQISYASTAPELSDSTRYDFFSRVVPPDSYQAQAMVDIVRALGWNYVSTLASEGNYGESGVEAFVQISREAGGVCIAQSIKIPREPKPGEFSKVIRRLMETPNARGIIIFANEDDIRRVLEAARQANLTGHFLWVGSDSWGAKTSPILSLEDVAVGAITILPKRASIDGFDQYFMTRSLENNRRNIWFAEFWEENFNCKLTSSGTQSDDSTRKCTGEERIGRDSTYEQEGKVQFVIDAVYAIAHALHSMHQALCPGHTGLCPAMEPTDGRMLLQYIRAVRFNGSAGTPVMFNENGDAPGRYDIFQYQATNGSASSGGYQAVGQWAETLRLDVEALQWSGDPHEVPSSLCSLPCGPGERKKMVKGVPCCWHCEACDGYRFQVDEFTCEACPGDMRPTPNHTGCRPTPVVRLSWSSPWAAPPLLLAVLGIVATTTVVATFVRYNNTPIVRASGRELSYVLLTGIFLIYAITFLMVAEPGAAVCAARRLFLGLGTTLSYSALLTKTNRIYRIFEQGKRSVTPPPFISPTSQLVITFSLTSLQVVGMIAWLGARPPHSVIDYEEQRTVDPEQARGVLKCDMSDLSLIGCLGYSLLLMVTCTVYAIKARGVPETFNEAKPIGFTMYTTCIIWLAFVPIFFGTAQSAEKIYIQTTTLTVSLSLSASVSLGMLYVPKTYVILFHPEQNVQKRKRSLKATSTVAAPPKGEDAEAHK
# [35] = Fraction unbound in Sprague-Dawley rat brain at 30 mg/kg, ip measured at 1 hr post dose by LC/MS/MS analysis; assay type: ADME, organism-based; conditions: in vivo
# [36] = Half life in Sprague-Dawley rat at 0.2 mg/kg, iv or 10 mg/kg, po measured up to 24 hrs by LC-MS/MS analysis; assay type: ADME, organism-based; conditions: in vivo; how it was run: as §5
# [37] = Unbound brain-to-plasma concentration ratio in Sprague-Dawley rat brain at 0.2 to 0.25 mg/kg, iv via cassette dosing measured up to 24 hrs post dose by LC/MS/MS analysis; assay type: ADME, organism-based; how it was run: as §4
# [38] = target: 5-hydroxytryptamine receptor 2B (Homo sapiens) (UniProt P41595); test: Binding affinity to cloned human 5-HT2B expressed in CHO-K1 cell membranes by radioligand displacement assay
# Chain of 5-hydroxytryptamine receptor 2B (Homo sapiens) (P41595 whole entry): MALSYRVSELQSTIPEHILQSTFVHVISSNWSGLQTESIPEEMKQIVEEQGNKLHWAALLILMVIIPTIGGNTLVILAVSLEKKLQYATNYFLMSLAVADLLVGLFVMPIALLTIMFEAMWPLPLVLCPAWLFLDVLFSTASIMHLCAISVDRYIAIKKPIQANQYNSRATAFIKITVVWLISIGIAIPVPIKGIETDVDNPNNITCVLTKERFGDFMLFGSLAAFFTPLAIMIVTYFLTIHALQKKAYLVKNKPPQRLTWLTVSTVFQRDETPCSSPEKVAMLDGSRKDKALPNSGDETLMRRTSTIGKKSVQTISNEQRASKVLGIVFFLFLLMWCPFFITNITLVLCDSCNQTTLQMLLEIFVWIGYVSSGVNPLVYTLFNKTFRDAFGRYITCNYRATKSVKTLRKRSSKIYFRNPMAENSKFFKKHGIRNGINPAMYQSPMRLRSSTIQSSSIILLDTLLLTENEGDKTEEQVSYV
# How it was run: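 Eurofins lead profiling panel of 68 GPCRs, ion channels and transporters, tested at 10 μM and read as percent activity.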
smiles,measurement,setting,value
CNCCC(Oc1ccc(C(F)(F)F)cc1)c1ccccc1 (centres undefined),Activity,[1],Active
COc1cc(F)c(CCCNc2cc(Cl)ccc2-n2cncn2)cc1OC,IC50,[2],> 10 µM
COc1cc(C(=O)Nc2cc(OC(F)(F)F)ccc2-n2cncn2)ccc1OCC1CCC1,IC50,[2],1.4 µM
COc1cc(F)c(OCCNc2cc(Cl)ccc2-n2cncn2)cc1OC,IC50,[2],> 10 µM
COc1ccc(CCCNc2cc(OC(F)(F)F)ccc2-n2cncn2)cc1OC,fraction unbound at 24 h,[3],0.01 to 0.03
same,IC50,[2],1.6 µM
same,fraction unbound at 24 h,[4],< 0.003
COc1cc(C(=O)Nc2cc(OC(F)(F)F)ccc2-n2cncn2)ccc1OCc1ccccc1,IC50,[2],3.1 µM
COc1ccc(CCCNc2cc(Cl)ccc2-n2cncn2)cc1OC,IC50,[2],> 10 µM
COc1ccc(CNc2cc(OC(F)(F)F)ccc2-n2cncn2)cc1OC,fraction unbound at 24 h,[3],0.01 to 0.03
same,IC50,[2],5.9 µM
same,fraction unbound at 24 h,[4],< 0.003
COc1cc(C(=O)Nc2cc(OC(F)(F)F)ccc2-n2cncn2)ccc1OCC1CCCC1,IC50,[2],2.8 µM
COc1cc(F)c(CCCNc2cc(OC(F)(F)F)ccc2-n2cncn2)cc1OC,fraction unbound at 24 h,[3],0.01 to 0.03
same,IC50,[2],1.3 µM
same,fraction unbound at 24 h,[4],< 0.003
COc1ccc(CNc2cc(Cl)ccc2-n2cncn2)cc1OC,IC50,[2],7.9 µM
COc1cc(F)c(OCCNc2cc(OC(F)(F)F)ccc2-n2cncn2)cc1OC,fraction unbound at 24 h,[3],0.01 to 0.03
same,IC50,[2],1.2 µM
same,fraction unbound at 24 h,[4],< 0.003
COc1cc(C(=O)Nc2cc(OC(F)(F)F)ccc2-n2cncn2)ccc1OCC(F)(F)F,IC50,[2],> 30 µM
COc1cc(C(=O)Nc2cc(OC(F)(F)F)ccc2-n2cncn2)ccc1OCC(C)C,IC50,[2],1.2 µM
COc1cc(C(=O)Nc2cc(OC(F)(F)F)ccc2-n2cncn2)ccc1OCC1CC1,fraction unbound at 24 h,[5],0.026
same,concentration at 1 h,[6],598 nM
same,IC50,[7],> 10 µM
same,IC50,[8],> 10 µM
same,Fu,"[3]; in vivo, 24 h",0.028
same,IC50,[9],> 10 µM
same,Kp,[10],2.15
same,Activity,[11],Active
same,Activity,[12],Active
same,Kp,[13],1.24
same,concentration at 1 h,[14],1300 nM
same,IC50,[2],0.35 µM
same,concentration at 1 h,[15],883 nM
same,Kp,[16],2.35
same,F,[17],74.9%
same,concentration at 1 h,[18],303 nM
same,Activity,[19],Toxic
same,concentration at 24 h,[20],375 nM
same,Activity,[21],Active
same,IC50,[22],> 10 µM
same,Drug uptake(free),[23],3.4 nM
same,IC50,[24],> 10 µM
same,Cp(f),[25],16.7 nM
same,Ratio,[26],2.5
same,concentration at 1 h,[27],745 nM
same,Vdss,[28],1.9 L/kg
same,IC50,[29],> 10 µM
same,"K(p,uu,brain)",[30],0.38
same,fraction unbound at 24 h,[4],0.009
same,minimal effective dose,[31],3 mg/kg
same,fraction unbound at 24 h,[32],0.009
same,Ratio,[33],3.8
same,IC50,[34],> 10 µM
same,Drug uptake(free),[35],6.4 nM
same,t1/2,[36],40 min
same,"K(p,uu,brain)",[37],0.75
same,Activity,[38],> 50%
